Data set [1] can be described thus: Cytotoxicity in mammalian Cricetulus griseus CHO (Chinese hamster ovary) cells measured after 48 hr by MTT assay. Conditions: read-out: LD50. A general note: Tetrazolium assays rely on reduction of a dye to a coloured formazan, in cell work by metabolically active cells.
The subject of data set [2] is Leptinotarsa decemlineata. Kind of data set: Mortality in adult Leptinotarsa decemlineata in host plant measured after 72 hr. The format is functional. On the set-up: concentration or dose not given beside the values. In a few lines: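 Test compounds in DMSO (10 µg/insect) were injected into the hemolymph of 20 adult beetles. Mortality was recorded for up to 3 days (72 h), analysed with contingency tables and corrected by Abbott's method.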

The subject of data set [3] is Spodoptera littoralis. Kind of data set: Effect on weight gain in L6 larvae Spodoptera littoralis assessed as biomass compound injected orally relative to control. The format is functional.
Data set [4] concerns Leptinotarsa decemlineata. Description: Antifeedant activity against adult Leptinotarsa decemlineata in host plant assessed as feeding inhibition. The class given is functional, organism-based. In a few lines: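 Choice feeding assay with adult beetles. Percent feeding inhibition was calculated. Compounds giving over 50% inhibition went on to a dose-response test, and EC50 (dose for 50% feeding reduction, µg/cm2) was derived by linear regression of % inhibition on log dose.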

Data set [5] concerns Spodoptera littoralis. Kind of data set: Effect on ingestion in L6 larvae Spodoptera littoralis assessed as consumption compound injected orally relative to control. The class given is functional.
Data set [6] has as its system Spodoptera littoralis. Description: Antifeedant activity against L6 larvae Spodoptera littoralis compound injected orally relative to control. The format is functional, organism-based.

Converted amounts (≈) assume the structure as drawn. The source made the active and inactive calls. The calls are words filed in the database; no cut-off is given here.

The mortality is the percentage killed.

As to `COc1c(C(C)C)cc2c(c1O)[C@@]1(C)CCCC(C)(C)[C@@H]1CC2`, the CC50 at 48 h in data set [1] is greater than 100 µg/mL. In addition, the mortality in data set [2] stood at 14%. Also, the Activity with Spodoptera littoralis [3] worked out at 102%; in the data set with Spodoptera littoralis [5], 91%. The EC50 in data set [4] stood at 10.2 microg/cm2. Further, the outcome with Spodoptera littoralis [6] was inactive.
With `CC(C)c1cc2c(c(O)c1O)[C@@]1(C)CCCC(C)(C)[C@@H]1[C@@H](O)C2=O` [6-ALPHA-HYDROXYDEMETHYL-CRYPTOJAPONOL], the CC50 at 48 h in data set [1] was greater than 100 µg/mL. In addition, the result in the data set on Spodoptera littoralis [6] was inactive.
In the case of `CC(C)c1cc2c(c(O)c1O)[C@@]1(C)CCCC(C)(C)C1=C(O)C2=O` [14-DEOXYCOLEON U], the CC50 at 48 h in data set [1] is greater than 100 µg/mL. In addition, the mortality in data set [2] is given as 29%. In addition, the figures for the Activity with Spodoptera littoralis [3] and in the data set on Spodoptera littoralis [5] were 99% and 107%, respectively. The EC50 in data set [4] is 1.8 microg/cm2. Moreover, in the data set with Spodoptera littoralis [6], the outcome was inactive.
For the compound `CC(C)c1cc2c(c(O)c1O)C[C@@]13CCCC(C)(C)[C@@H]1C[C@@H]2O3` [BRUSSONOL], the CC50 at 48 h in data set [1] is 50.6 µg/mL (≈ 160 µM). In data set [2], this compound gave a mortality of 7%. In data set [4], the EC50 is listed as greater than 100 microg/cm2.
On to `CC(C)c1cc2c(c(O)c1O)[C@@]1(C)CCCC(C)(C)[C@@H]1CC2=O` [DEMETHYLCRYPTOJAPONOL], for which the CC50 at 48 h in data set [1] stood at 36 µg/mL (≈ 114 µM). This compound returned a mortality in data set [2] of 43%. The Activity is listed as 105% in the data set with Spodoptera littoralis [3] and 103% with Spodoptera littoralis [5]. For the same compound, the EC50 in data set [4] was greater than 100 microg/cm2. Also, the result in the data set on Spodoptera littoralis [6] was inactive.
Take `COc1c(O)c2c(c(O)c1C(C)C)C(=O)C[C@H]1C(C)(C)CCC[C@]21C` [INUROYLEANOL]: the mortality in data set [2] worked out at 0%. Besides, the figures for the Activity in the data set on Spodoptera littoralis [3] and with Spodoptera littoralis [5] were 106% and 119%, respectively. The EC50 in data set [4] was greater than 100 microg/cm2. The result with Spodoptera littoralis [6] was inactive.

The values above are taken from ChEMBL document CHEMBL3045034, “Diterpenes from Salvia broussonetii transformed roots and their insecticidal activity” (J Agric Food Chem, 2005).
